Values after ≈ are worked out from the molar mass of the structure shown. Active and inactive are the calls of the source.

For assay [1], the system named is Staphylococcus aureus. The experiment in a line: Antibacterial activity against Staphylococcus aureus ATCC 6538p assessed as growth inhibition after 24 hrs by micro dilution method. It is filed as functional. Summed up:
(§1)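 MIC determined by broth microdilution in casein soy broth (pH 7.3) at an inoculum of 10^5 CFU/mL, incubated 24 h at 37 C. Levofloxacin was the comparator and controls were run alongside. Samples were tested in quadruplicate.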

In assay [2] the test system is Staphylococcus aureus. Description: Antibacterial activity against Staphylococcus aureus ATCC 6538p. The class given is functional. Summed up:
as §1

The test system of a further assay is Pseudomonas aeruginosa. The experiment in a line: Antibacterial activity against Pseudomonas aeruginosa ATCC […] assessed as growth inhibition after 24 hrs by micro dilution method. It is filed as functional. The essentials:
as §1

The test system of another assay is Bacillus spizizenii. The experiment in a line: Antibacterial activity against Bacillus subtilis ATCC 6633 assessed as growth inhibition after 24 hrs by micro dilution method. The class given is functional. The settings on record: ATCC 6633, 24 h. The essentials: as §1
The test system of assay [3] is Escherichia coli. The experiment in a line: Antibacterial activity against Escherichia coli ATCC 25922. The class given is functional.
The subject of assay [4] is Shigella sonnei. Description: Antibacterial activity against Shigella sonnei ATCC 15305. The class given is functional.
Assay [5] concerns Shigella sonnei. Description: Antibacterial activity against Shigella sonnei ATCC 15305 assessed as growth inhibition after 24 hrs by micro dilution method. The class given is functional. The settings on record: ATCC 15305, 24 h. Summed up:
as §1

The subject of assay [6] is Escherichia coli. Description: Antibacterial activity against Escherichia coli ATCC 25922 assessed as growth inhibition after 24 hrs by micro dilution method. The settings on record: ATCC 25922, 24 h. It is filed as functional. Summed up: as §1
Assay [7] relates to Salmonella typhimurium. Description: Antibacterial activity against Salmonella typhimurium ATCC 14028 assessed as growth inhibition after 24 hrs by micro dilution method. The class given is functional, Salmonella enterica subsp. enterica serovar Typhimurium. The settings on record: Salmonella enterica, ATCC 14028, 24 h. The essentials:
as §1

Assay [8] relates to Salmonella typhimurium. The experiment in a line: Antibacterial activity against Salmonella typhimurium ATCC 14028. The class given is functional, Salmonella enterica subsp. enterica serovar Typhimurium. The essentials:
as §1

For the next assay, the system named is Burkholderia cepacia. The experiment in a line: Antibacterial activity against Burkholderia cepacia ATCC 17759. It is filed as functional.
For assay [9], the system named is Enterococcus sp. Description: Antibacterial activity against Enterococcus sp. ATCC 6589. It is filed as functional.
Assay [10] has as its system Enterococcus sp. Description: Antibacterial activity against Enterococcus sp. ATCC 6589 assessed as growth inhibition by measuring turbidity of medium measured over 10 hrs by microplate reader analysis. The class given is functional, organism-based. Summed up:
(§2)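 Overnight casein soy broth cultures (37 C) were centrifuged, resuspended in fresh medium and adjusted to about 5 10^7 cells/mL (OD620 0.2). Cells were grown in microplate wells to mid-log phase, then twofold serial dilutions of the test agents in fresh medium were added. OD620 was read every 15 min at 23 C for 10 h, with 30 s shaking between reads. Runs were in quadruplicate.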

In assay [11] the test system is Morganella morganii. The experiment in a line: Antibacterial activity against Morganella morganii ATCC 8019. The class given is functional.
Assay [12] deals with Morganella morganii. The experiment in a line: Antibacterial activity against Morganella morganii ATCC 8019 assessed as growth inhibition after 24 hrs by micro dilution method. It is filed as functional. The settings on record: ATCC 8019, 24 h. The essentials: as §1
Assay [13] deals with Morganella morganii. The experiment in a line: Antibacterial activity against Morganella morganii ATCC 8019 assessed as growth inhibition by measuring turbidity of medium measured over 10 hrs by microplate reader analysis. It is filed as functional, organism-based. Summed up: as §2
Assay [14] deals with Enterococcus sp. Description: Antibacterial activity against Enterococcus sp. ATCC 6589 assessed as growth inhibition after 24 hrs by micro dilution method. It is filed as functional. The settings on record: ATCC 6589, 24 h. The essentials:
as §1

A further assay concerns Klebsiella aerogenes. Description: Antibacterial activity against Enterobacter aerogenes ATCC 13048 assessed as growth inhibition after 24 hrs by micro dilution method. The settings on record: ATCC 13048, 24 h. It is filed as functional. The essentials: as §1
Assay [15] deals with Enterococcus sp. Description: Antibacterial activity against Enterococcus sp. ATCC 6589 assessed as growth inhibition by measuring turbidity of medium at 25 to 400 ug/mL measured over 10 hrs by microplate reader analysis. The class given is functional, organism-based. The essentials: as §2
In assay [16] the test system is Enterococcus sp. Description: Antibacterial activity against Enterococcus sp. ATCC 6589 assessed as growth inhibition by measuring turbidity of medium at 3.12 ug/mL measured after 3 hrs by microplate reader analysis. The class given is functional, organism-based. The essentials: as §2

One may read the MIC as the smallest concentration in the dilution series that meets the test's criterion for growth inhibition. With `COc1ccc2c(c1)C(O)C(Cc1ccccc1)(Cc1ccccc1)C(=O)N2` (stereo unspecified), the MIC in the assay on Staphylococcus aureus [1] amounted to 100 µg/mL (≈ 268 µM); in the assay with Pseudomonas aeruginosa, 100 µg/mL (≈ 268 µM); in the assay on Bacillus spizizenii, 50 µg/mL (≈ 134 µM); in the assay with Shigella sonnei [5] it was 100 µg/mL (≈ 268 µM); with Escherichia coli [6], 100 µg/mL (≈ 268 µM). Besides, the MLC with Staphylococcus aureus [2], with Escherichia coli [3] and in the assay on Shigella sonnei [4] was more than 200 µg/mL each time.

`CCN1C(=O)C(Cc2ccc(Cl)cc2)(Cc2ccc(Cl)cc2)C(O)c2cc(Cl)ccc21` (stereo unspecified): the MIC in the assay on Salmonella typhimurium [7] was found to be 50 µg/mL (≈ 105 µM); with Staphylococcus aureus [1] it was 6.25 µg/mL (≈ 13.2 µM); with Pseudomonas aeruginosa it was 50 µg/mL (≈ 105 µM); with Bacillus spizizenii, 3.12 µg/mL (≈ 6.57 µM); in the assay with Morganella morganii [12] it was 6.25 µg/mL (≈ 13.2 µM); in the assay on Enterococcus sp. [14] it was 6.25 µg/mL (≈ 13.2 µM). Moreover, the MIC in the assay with Shigella sonnei [5], with Klebsiella aerogenes and in the assay on Escherichia coli [6] was 50 µg/mL (≈ 105 µM) in each case. The MLC with Salmonella typhimurium [8] was 100 µg/mL (≈ 211 µM); with Burkholderia cepacia, 12.5 µg/mL (≈ 26.3 µM); with Enterococcus sp. [9] it was 25 µg/mL (≈ 52.7 µM); in the assay on Staphylococcus aureus [2], 50 µg/mL (≈ 105 µM); in the assay on Morganella morganii [11], 12.5 µg/mL (≈ 26.3 µM); in the assay on Escherichia coli [3], 100 µg/mL (≈ 211 µM). The molecule further gave an MLC in the assay on Shigella sonnei [4] of 100 µg/mL (≈ 211 µM). Further, the “growth inhibition (GI)” value in the assay with Enterococcus sp. [10] and in the assay on Morganella morganii [13] was “Dose-dependent effect” in each case.

As for `CCOC(=O)CN1C(=O)C(Cc2ccccc2)(Cc2ccccc2)C(O)c2ccccc21` (stereo unspecified), the MIC in the assay with Staphylococcus aureus [1] was more than 200 µg/mL; with Pseudomonas aeruginosa it was more than 200 µg/mL; with Bacillus spizizenii, more than 200 µg/mL; with Shigella sonnei [5], more than 200 µg/mL; in the assay on Escherichia coli [6], 100 µg/mL (≈ 233 µM). The same molecule came in with an MLC in the assay on Escherichia coli [3] of more than 200 µg/mL.

With `CCN1C(=O)C(Cc2ccccc2)(Cc2ccccc2)C(O)c2ccccc21` (stereo unspecified), the MIC with Staphylococcus aureus [1] was determined as 100 µg/mL (≈ 269 µM); in the assay on Pseudomonas aeruginosa it was 100 µg/mL (≈ 269 µM); in the assay with Bacillus spizizenii, 12.5 µg/mL (≈ 33.6 µM); in the assay on Shigella sonnei [5], 200 µg/mL (≈ 538 µM); in the assay on Escherichia coli [6], 100 µg/mL (≈ 269 µM). Further, the MLC in the assay with Staphylococcus aureus [2], in the assay with Escherichia coli [3] and in the assay on Shigella sonnei [4] was more than 200 µg/mL in each case.

In the case of `O=C1Nc2ccc(Cl)cc2C(O)C1(Cc1ccccc1)Cc1ccccc1` (stereo unspecified), the MIC came to 25 µg/mL (≈ 66.2 µM) in the assay on Staphylococcus aureus [1]; 50 µg/mL (≈ 132 µM) in the assay with Pseudomonas aeruginosa; 12.5 µg/mL (≈ 33.1 µM) in the assay on Bacillus spizizenii; 12.5 µg/mL (≈ 33.1 µM) with Shigella sonnei [5]; 12.5 µg/mL (≈ 33.1 µM) with Escherichia coli [6]. Moreover, the figures for the MLC in the assay with Staphylococcus aureus [2], in the assay on Escherichia coli [3] and in the assay on Shigella sonnei [4] were more than 200 µg/mL, 200 µg/mL (≈ 529 µM) and more than 200 µg/mL, respectively.

Turning to `COc1cccc2c1NC(=O)C(Cc1ccccc1)(Cc1ccccc1)C2O` (stereo unspecified), the MIC in the assay with Staphylococcus aureus [1], with Pseudomonas aeruginosa, with Bacillus spizizenii, in the assay with Shigella sonnei [5] and in the assay with Escherichia coli [6] was 100 µg/mL (≈ 268 µM) each time. In addition, the MLC with Staphylococcus aureus [2], with Escherichia coli [3] and in the assay with Shigella sonnei [4] was more than 200 µg/mL each time.

For the molecule `CC1(C)S[C@@H]2[C@H](NC(=O)[C@H](N)c3ccccc3)C(=O)N2[C@H]1C(=O)O`, the “growth inhibition (GI)” value with Enterococcus sp. [15] was “Active”.

Take `O=C1Nc2ccccc2C(O)C1(Cc1ccccc1Cl)Cc1ccccc1Cl` (stereo unspecified): the MIC in the assay with Staphylococcus aureus [1] was found to be 12.5 µg/mL (≈ 30.3 µM); in the assay with Pseudomonas aeruginosa it was 100 µg/mL (≈ 243 µM); with Bacillus spizizenii, 12.5 µg/mL (≈ 30.3 µM); in the assay with Shigella sonnei [5], 12.5 µg/mL (≈ 30.3 µM); in the assay with Escherichia coli [6], 12.5 µg/mL (≈ 30.3 µM). Besides, the “growth inhibition (GI)” value with Enterococcus sp. [16] was “inactive”. For the same molecule, the MLC with Staphylococcus aureus [2], in the assay on Escherichia coli [3] and in the assay on Shigella sonnei [4] was 200 µg/mL (≈ 485 µM) each time.

Values taken from ChEMBL document CHEMBL3259650, “Synthesis of symmetrically substituted 3,3-dibenzyl-4-hydroxy-3,4-dihydro-1H-quinolin-2-ones, as novel quinoline derivatives with antibacterial activity” (Eur J Med Chem, 2014).
